The target of series [1] is T1, Cathepsin S (Homo sapiens, UniProt P25774). Description: Inhibition of recombinant human Cathepsin S expressed in baculovirus infected insect cells using Z-VVR-AMC as substrate preincubated for 15 mins followed by substrate addition and measured after 10 mins by fluorescence assay.
A short description of series [2]: Permeability across apical to basal side in human Caco-2 cells at 1 uM measured up to 120 min by LC-MS analysis. The note with it: time <= 120, dose 1 µM, read-out: permeability. It counts as ADME, cell-based.
For series [3], the target named is T2, Cathepsin K (Homo sapiens) (UniProt P43235).
T2 sequence (whole entry): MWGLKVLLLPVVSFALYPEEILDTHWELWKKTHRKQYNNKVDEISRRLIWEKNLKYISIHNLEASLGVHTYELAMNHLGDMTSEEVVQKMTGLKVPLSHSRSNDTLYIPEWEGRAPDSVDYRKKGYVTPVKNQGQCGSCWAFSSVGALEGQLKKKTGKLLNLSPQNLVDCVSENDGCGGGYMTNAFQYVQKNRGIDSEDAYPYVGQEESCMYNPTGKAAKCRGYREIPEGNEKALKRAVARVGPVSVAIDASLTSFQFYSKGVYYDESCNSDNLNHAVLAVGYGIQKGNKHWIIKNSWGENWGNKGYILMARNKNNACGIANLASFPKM
Description: Inhibition of recombinant human Cathepsin K expressed in baculovirus infected insect cells using Z-FR-AMC as substrate up to 100 uM preincubated for 15 mins followed by substrate addition and measured after 10 mins by fluorescence assay relative to control. The note with it: time 25.0 min.

For series [4], the target named is Procathepsin L (Homo sapiens) (UniProt P07711). Description: Inhibition of human liver Cathepsin L using Z-VVR-AMC as substrate at 10 uM preincubated for 15 mins followed by substrate addition and measured after 10 mins by fluorescence assay relative to control. The settings on record: time 25.0 min.
Procathepsin L (Homo sapiens), sequence (P07711 114-333 limits assumed): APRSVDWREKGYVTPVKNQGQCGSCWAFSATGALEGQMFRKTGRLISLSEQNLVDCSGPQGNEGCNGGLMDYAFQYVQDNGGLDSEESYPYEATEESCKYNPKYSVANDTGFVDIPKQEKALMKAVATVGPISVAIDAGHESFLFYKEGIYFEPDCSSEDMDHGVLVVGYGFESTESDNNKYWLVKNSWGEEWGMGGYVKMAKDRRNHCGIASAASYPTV
For series [5], the species on record is Homo sapiens. Description: Selectivity ratio of inhibition of human liver Cathepsin L to inhibition of recombinant human Cathepsin S.
Series [6] is filed under the species Homo sapiens. Description: Selectivity ratio of inhibition of human liver Cathepsin B to inhibition of recombinant human Cathepsin S.
For series [7], the species on record is Homo sapiens. Description: Selectivity ratio of inhibition of recombinant human Cathepsin K to inhibition of recombinant human Cathepsin S.
The target of series [8] is Cathepsin B (Homo sapiens) (UniProt P07858). Description: Inhibition of human liver Cathepsin B using Z-VVR-AMC as substrate at 10 uM preincubated for 15 mins followed by substrate addition and measured after 10 mins by fluorescence assay relative to control. The note with it: time 25.0 min.
For series [9], the target named is T2, Cathepsin K (Homo sapiens). Description: Inhibition of recombinant human Cathepsin K expressed in baculovirus infected insect cells using Z-FR-AMC as substrate at 10 uM preincubated for 15 mins followed by substrate addition and measured after 10 mins by fluorescence assay relative to control. The settings on record: time 25.0 min.
The target in series [10] is T1, Cathepsin S. Description: Inhibition of Cathepsin S in human Raji cells assessed as increase in Lip10 accumulation after 24 hrs by SDS-PAGE analysis. It is filed as cell-based. The essentials:
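Human Raji cells, an antigen-presenting B-lymphocyte line, used for the target-engagement read-out. Inhibition is scored as intracellular accumulation of the CatS substrate Lip10, the invariant-chain-derived propeptide.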

The text below walks through data of ChEMBL document CHEMBL4665785 (J Med Chem, 2020).

Activity calls are given as the source filed them. The calls are words filed in the database; no cut-off is given here. Bounds are passed on as bounds.

T1 sequence (P25774 whole entry): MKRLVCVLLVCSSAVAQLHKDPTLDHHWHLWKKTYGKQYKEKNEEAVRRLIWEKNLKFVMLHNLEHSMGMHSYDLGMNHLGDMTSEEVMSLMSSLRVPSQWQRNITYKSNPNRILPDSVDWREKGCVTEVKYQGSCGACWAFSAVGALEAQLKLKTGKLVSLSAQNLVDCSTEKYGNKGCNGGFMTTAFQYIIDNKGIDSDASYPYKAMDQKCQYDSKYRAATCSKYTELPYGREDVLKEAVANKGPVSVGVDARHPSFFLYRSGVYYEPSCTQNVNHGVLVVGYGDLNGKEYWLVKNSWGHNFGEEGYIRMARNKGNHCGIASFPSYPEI

Regarding `N#CC1(NC(=O)[C@H](CS(=O)(=O)N2CCN(c3ccccn3)CC2)Nc2cccnc2)CC1`, on Cathepsin S [1], the Ki was 0.25 nM. For the same molecule, in [2], the Papp A→B at 2 h, 1 µM was 0.33 ×10⁻⁶ cm/s.

For `N#CC1(NC(=O)[C@@H](Cc2ccccc2)CS(=O)(=O)N2CCN(c3ccccn3)CC2)CC1`, the Ki at Cathepsin S [1] stood at 290 nM.

As for `N#CC1(NC(=O)[C@H](CS(=O)(=O)C[C@H]2CCC(=O)N2)N[C@@H](c2ccc(F)cc2)C(F)(F)F)CC1`, the Ki on Cathepsin S [1] is at most 100 nM.

`N#CC1(NC(=O)CCS(=O)(=O)N2CCN(c3ccccn3)CC2)CC1`: the inhibitory constant (Ki) on Cathepsin S [1] was 800 nM.

For `CNC(=O)CCS(=O)(=O)N1CCN(c2ccc3nncn3n2)CC1`, on Cathepsin S [1], the inhibitory constant (Ki) was found to be 700 nM. For the same molecule, in [3], the inhibition result is “inactive”.

Turning to `Cc1cc(CC(=O)N[C@@H](CS(=O)(=O)N2CCN(c3ccccn3)CC2)C(=O)NC2(C#N)CC2)on1`, the Ki on Cathepsin S [1] is 0.345 nM. The inhibition in series [4] is below 26%; in [8], below 8%; in series [9] it was below 16%. The Selectivity ratio in the series listed under Homo sapiens [5], in the series listed under Homo sapiens [6] and in the series filed under Homo sapiens [7] was above 30000 in each case.

Regarding `N#CC1(NC(=O)[C@H](CS(=O)(=O)N2CCN(c3ccccn3)CC2)NC(=O)Cc2cccs2)CC1`, the Ki at Cathepsin S [1] was 0.2 nM. In addition, the EC50 on Cathepsin S [10] was found to be 1100 nM. In series [2], the Papp A→B at 2 h, 1 µM stood at 0.4 ×10⁻⁶ cm/s.
